Source: ChEMBL document CHEMBL1152850, “Efficient inhibition of the Alzheimer's disease beta-secretase by membrane targeting” (Science, 2008)
Calls of active or inactive are those of the source. The calls are words filed in the database; no cut-off is given here. Square brackets hold non-standard residues; d marks the D form. Peptide text beside a SMILES is read from it. * marks the point of attachment. Piperazinyl(4-RhodamineB) = CCN(CC)c1ccc2c(-c3ccccc3C(=O)N3CCN(*)CC3)c3ccc(=[N+](CC)CC)cc-3oc2c1; X4 = CC(C)CCC[C@@H](C)[C@H]1CC[C@H]2[C@@H]3CC[C@H]4C[C@@H](OCC(=O)*)CC[C@]4(C)[C@H]3CC[C@]12C; X1 = CC(C)CCC[C@@H](C)[C@H]1CC[C@H]2[C@@H]3CCC4C[C@@H](O*)CC[C@]4(C)[C@H]3CC[C@]12C; Sta = CC(C)C[C@H](N)[C@@H](O)CC(=O)O; PEG4 = NCCOCCOCCOCCOCCC(=O)O; PEG3 = NCCOCCOCCOCCC(=O)O; X3 = CCCCCCCCCCCCCCCCO*; X2 = CCCCCCCCCCCCCCO*; βAla = NCCC(=O)O

Experiments:
[1] = biological target: Beta-secretase 1 (Homo sapiens) (UniProt P56817); experiment: Inhibition of BACE1 mediated APP cleavage in human HeLa cells expressing swAPP at 200 nM by electrochemiluminescence assay; assay type: cell-based
Beta-secretase 1 (Homo sapiens), sequence (P56817 whole entry, the tested form may be a part): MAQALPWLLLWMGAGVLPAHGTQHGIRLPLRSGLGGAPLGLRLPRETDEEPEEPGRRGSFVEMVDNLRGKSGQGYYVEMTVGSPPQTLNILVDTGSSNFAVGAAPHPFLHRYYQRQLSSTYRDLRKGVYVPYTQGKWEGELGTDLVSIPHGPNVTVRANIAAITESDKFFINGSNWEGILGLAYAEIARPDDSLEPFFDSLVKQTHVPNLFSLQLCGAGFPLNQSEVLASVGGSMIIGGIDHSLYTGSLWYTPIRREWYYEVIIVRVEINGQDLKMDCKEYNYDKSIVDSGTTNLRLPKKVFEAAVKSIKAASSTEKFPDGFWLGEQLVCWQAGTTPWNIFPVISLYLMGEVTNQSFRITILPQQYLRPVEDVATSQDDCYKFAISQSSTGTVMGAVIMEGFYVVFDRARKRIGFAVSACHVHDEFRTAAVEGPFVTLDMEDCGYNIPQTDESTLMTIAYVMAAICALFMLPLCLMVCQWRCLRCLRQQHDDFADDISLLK

[2] = biological target: Beta-secretase 1 (Homo sapiens) (UniProt P56817); experiment: Inhibition of BACE1 mediated APP cleavage in human HeLa cells expressing swAPP at 2 uM after 4 hrs by immunoblot; assay type: cell-based
[3] = biological target: Beta-secretase 1 (Homo sapiens) (UniProt P56817); experiment: Inhibition of BACE1 mediated APP cleavage in human HeLa cells expressing swAPP assessed as amyloid beta production at 2 uM after 4 hrs by immunoblot; assay type: cell-based
[4] = biological target: Beta-secretase 1 (Mus musculus) (UniProt P56818); experiment: Inhibition of BACE1 mediated APP cleavage in mouse N2a cells expressing swAPP by electrochemiluminescence assay; assay type: cell-based
Beta-secretase 1 (Mus musculus), sequence (P56818 whole entry): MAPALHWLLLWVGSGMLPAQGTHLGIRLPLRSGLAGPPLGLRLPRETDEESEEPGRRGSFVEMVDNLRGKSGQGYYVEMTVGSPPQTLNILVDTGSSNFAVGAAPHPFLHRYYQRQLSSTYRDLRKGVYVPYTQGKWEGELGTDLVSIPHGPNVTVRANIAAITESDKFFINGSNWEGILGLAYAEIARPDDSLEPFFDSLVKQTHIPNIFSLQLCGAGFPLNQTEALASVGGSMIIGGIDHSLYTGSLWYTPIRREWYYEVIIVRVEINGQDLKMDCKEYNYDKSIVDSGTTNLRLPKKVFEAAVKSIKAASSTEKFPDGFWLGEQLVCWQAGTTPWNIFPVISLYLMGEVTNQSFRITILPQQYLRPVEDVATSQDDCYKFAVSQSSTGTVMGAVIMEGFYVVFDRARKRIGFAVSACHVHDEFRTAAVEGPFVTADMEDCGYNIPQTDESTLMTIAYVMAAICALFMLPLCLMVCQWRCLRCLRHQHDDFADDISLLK

[5] = biological target: Beta-secretase 1 (Homo sapiens) (UniProt P56817); experiment: Inhibition of BACE1 mediated APP cleavage in human HeLa cells expressing swAPP assessed as amyloid beta production using rhodamine-labeled compound at 2 uM; assay type: cell-based
Summary of the method: (§1)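 Rhodamine-labeled inhibitors at 2 μM on HeLa-swAPP cells; medium analyzed by ECL for sAPPβ and Aβ40, with viability (percent survival). Means ± SD, representative of three independent experiments.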

[6] = biological target: Beta-secretase 1 (Homo sapiens) (UniProt P56817); experiment: Inhibition of BACE1 mediated APP cleavage in human HeLa cells expressing swAPP assessed as beta cleaved ectodomain of APP level using rhodamine-labeled compound at 0.1 mM; assay type: cell-based
Summary of the method: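 HeLa-swAPP cells treated with a range of concentrations of the sterol-linked inhibitor; β-cleaved ectodomain detected by immunostaining and imaging, nuclei counterstained with DAPI.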

[7] = biological target: Beta-secretase 1 (Homo sapiens) (UniProt P56817); experiment: Inhibition of BACE1 mediated APP cleavage in human HeLa cells expressing swAPP assessed as as beta cleaved ectodomain of APP level using rhodamine-labeled compound at 2 uM; assay type: cell-based; summary of the method: as §1
HeLa [8] = experiment: Increase in alpha secretase mediated APP cleavage in human HeLa cells expressing swAPP assessed as alpha cleaved ectodomain of APP at 200 nM by electrochemiluminescence assay; assay type: cell-based
HeLa [9] = experiment: Increase in alpha secretase mediated APP cleavage in human HeLa cells expressing swAPP at 2 uM after 4 hrs by immunoblot; assay type: cell-based
Drosophila [10] = experiment: Reduction on lethality of Drosophila UAS-APP/UAS-APP; UAS-BACE523/UAS-BACE523 flies expressing BACE mutant assessed as increase in survival by measuring eclosion numbers 4 mM dosed in diet; assay type: functional, organism-based
Mus musculus = experiment: Reduction in amyloid beta production in transgenic swAPP/PSDE9 mouse expressing APP KM670/671NL mutant and presenilin-1 […] at 10 mM dosed stereotaxically into hippocampus after 4 hrs; assay type: functional, organism-based
Summary of the method: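 APPsw/PSΔE9 transgenic mice given a stereotaxic injection into the hippocampus, with DMSO as solvent control; hippocampal Aβ measured 4 hours later. Means ± SD, Student t test.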

Drosophila [11] = experiment: Reduction on lethality of Drosophila w:actin-GAL4/Cyo;UASDPsn/Tm3 flies expressing presenilin mutant assessed as increase in survival by measuring eclosion numbers 4 mM dosed in diet; assay type: functional, organism-based
[12] = biological target: Beta-secretase 1 (Homo sapiens) (UniProt P56817); experiment: Inhibition of BACE1 mediated APP cleavage in human HeLa cells expressing swAPP at 200 nM after 4 hrs; assay type: cell-based
Summary of the method: (§2)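 HeLa-swAPP cells incubated with compounds at 20 nM or 200 nM for 4 hours; harvested medium assayed for sAPPβ and expressed as percent inhibition of β cleavage, mean ± SD.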

[13] = biological target: Beta-secretase 1 (Homo sapiens) (UniProt P56817); experiment: Inhibition of BACE1 mediated APP cleavage in human HeLa cells expressing swAPP at 20 nM after 4 hrs; assay type: cell-based; summary of the method: as §2
[14] = biological target: Beta-secretase 1 (Homo sapiens) (UniProt P56817); experiment: Inhibition of BACE1 ectodomain relative to control
[15] = biological target: Beta-secretase 1 (Homo sapiens) (UniProt P56817); experiment: Inhibition of BACE1 mediated APP cleavage in human HeLa cells expressing swAPP assessed as as beta cleaved ectodomain of APP level; assay type: cell-based

Question: `CC(C)C[C@H](NC(=O)[C@H](CC(N)=O)NC(=O)[C@@H](NC(=O)[C@@H](N)CCC(=O)O)C(C)C)[C@@H](O)CC(=O)N[C@H](C(=O)N[C@@H](C)C(=O)N[C@@H](CCC(=O)O)C(=O)N[C@@H](Cc1ccccc1)C(=O)NCCOCCOCCOCCOCCC(=O)NCCOCCOCCOCCC(=O)NCCOCCOCCOCCOCCC(=O)NCCOCCOCCOCCC(=O)NCCOCCOCCOCCOCCC(N)=O)C(C)C` (H-EVN[Sta]VAEF[PEG4][PEG3][PEG4][PEG3][PEG4]-NH2) was tested. Which inhibition [1] did it give?
Answer: Its inhibition is “inactive”.

Question: Which inhibition [2] does the source give for `CC(C)CCC[C@@H](C)[C@H]1CC[C@H]2[C@@H]3CCC4C[C@@H](OC(=O)C[C@H](NC(=O)CCOCCOCCOCCOCCNC(=O)CCOCCOCCOCCNC(=O)CCOCCOCCOCCOCCNC(=O)CCOCCOCCOCCNC(=O)CCOCCOCCOCCOCCNC(=O)[C@H](Cc5ccccc5)NC(=O)[C@H](CCC(=O)O)NC(=O)[C@H](C)NC(=O)[C@@H](NC(=O)C[C@H](O)[C@H](CC(C)C)NC(=O)[C@H](CC(N)=O)NC(=O)[C@@H](NC(=O)[C@@H](N)CCC(=O)O)C(C)C)C(C)C)C(N)=O)CC[C@]4(C)[C@H]3CC[C@]12C` (stereo partly specified) (H-EVN[Sta]VAEF[PEG4][PEG3][PEG4][PEG3][PEG4]D(X1)-NH2) here?
Answer: The inhibition was “Active”.

Question: What about the inhibition [3] of the same compound?
Answer: The inhibition was “Active”.

Question: And the inhibition [4]?
Answer: The inhibition was “Active”.

Question: What about the inhibition [5] of the same compound?
Answer: Its inhibition is “Active”.

Question: What about the inhibition [6] of the same compound?
Answer: Its inhibition is “Active”.

Question: And the inhibition [7]?
Answer: The inhibition was “Active”.

Question: And the inhibition (HeLa [8])?
Answer: Its inhibition is “Active”.

Question: What about the inhibition (HeLa [9]) of the same compound?
Answer: The inhibition was “Active”.

Question: And the inhibition (Drosophila [10])?
Answer: Its inhibition is “Active”.

Question: What about the Activity (Mus musculus) of the same compound?
Answer: Its Activity is “Active”.

Question: And the inhibition (Drosophila [11])?
Answer: The inhibition was “Active”.

Question: What does the source list for `CCCCCCCCCCCCCCOC(=O)C[C@H](NC(=O)CCOCCOCCOCCOCCNC(=O)CCOCCOCCOCCNC(=O)CCOCCOCCOCCOCCNC(=O)CCOCCOCCOCCNC(=O)CCOCCOCCOCCOCCNC(=O)[C@H](Cc1ccccc1)NC(=O)[C@H](CCC(=O)O)NC(=O)[C@H](C)NC(=O)[C@@H](NC(=O)C[C@H](O)[C@H](CC(C)C)NC(=O)[C@H](CC(N)=O)NC(=O)[C@@H](NC(=O)[C@@H](N)CCC(=O)O)C(C)C)C(C)C)C(N)=O` (H-EVN[Sta]VAEF[PEG4][PEG3][PEG4][PEG3][PEG4]D(X2)-NH2)?
Answer: inhibition [12]: Active; inhibition [13]: Active

Question: With `CCCCCCCCCCCCCCCCOC(=O)C[C@H](NC(=O)CCOCCOCCOCCOCCNC(=O)CCOCCOCCOCCNC(=O)CCOCCOCCOCCOCCNC(=O)CCOCCOCCOCCNC(=O)CCOCCOCCOCCOCCNC(=O)[C@H](Cc1ccccc1)NC(=O)[C@H](CCC(=O)O)NC(=O)[C@H](C)NC(=O)[C@@H](NC(=O)C[C@H](O)[C@H](CC(C)C)NC(=O)[C@H](CC(N)=O)NC(=O)[C@@H](NC(=O)[C@@H](N)CCC(=O)O)C(C)C)C(C)C)C(N)=O` (H-EVN[Sta]VAEF[PEG4][PEG3][PEG4][PEG3][PEG4]D(X3)-NH2) as the compound, how does the inhibition [12] read?
Answer: Its inhibition is “Active”.

Question: And the inhibition [13]?
Answer: Its inhibition is “Active”.

Question: Which results are given for `CC(C)C[C@H](NC(=O)[C@H](CC(N)=O)NC(=O)[C@@H](NC(=O)[C@@H](N)CCC(=O)O)C(C)C)[C@@H](O)CC(=O)N[C@H](C(=O)N[C@@H](C)C(=O)N[C@@H](CCC(=O)O)C(=O)N[C@@H](Cc1ccccc1)C(N)=O)C(C)C` (HELM PEPTIDE1{E.V.N.[CC(C)C[C@H](N[*:1])[C@@H](O)CC(=O)[*:2]].V.A.E.F.[am]}$$$$V2.0)?
Answer: inhibition [14]: Active; inhibition [4]: inactive; inhibition [15]: inactive; inhibition (Mus musculus): inactive

Question: How did the inhibition [1] turn out when `CCN(CC)c1ccc2c(-c3ccccc3C(=O)N3CCN(C(=O)CC[C@H](NC(=O)CCNC(=O)[C@H](CCCN=C(N)N)NC(=O)[C@H](CCCN=C(N)N)NC(=O)CO[C@H]4CC[C@@]5(C)[C@@H](CC[C@@H]6[C@@H]5CC[C@]5(C)[C@@H]([C@H](C)CCCC(C)C)CC[C@@H]65)C4)C(=O)NCCC(=O)NCC(=O)N[C@@H](CCC(=O)O)C(=O)N[C@H](C(=O)N[C@@H](CC(N)=O)C(=O)N[C@@H](CC(C)C)[C@@H](O)CC(=O)N[C@H](C(=O)N[C@@H](C)C(=O)N[C@@H](CCC(=O)O)C(=O)N[C@@H](Cc4ccccc4)C(N)=O)C(C)C)C(C)C)CC3)c3ccc(=[N+](CC)CC)cc-3oc2c1` (X4-RR[βAla]E(Piperazinyl(4-RhodamineB))[βAla]GEVN[Sta]VAEF-NH2) was run?
Answer: Its inhibition is “inactive”.
